# According to ChEMBL document CHEMBL1212764, “Antimicrobial resistance in Haemophilus influenzae respiratory tract isolates in Korea: results of a nationwide acute respiratory infections surveillance” (2010):
# Assays:
# Assay type in all cases: functional
# Haemophilus influenzae [1] = assay: Antimicrobial activity against Haemophilus influenzae isolate by broth microdilution method
# In short: (§1)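 Broth microdilution MIC in freshly prepared Haemophilus test medium per 2008 CLSI guidelines; H. influenzae ATCC 49247 and ATCC 49766 as control strains. Isolates from outpatient nasal aspirates (no prior antibiotics), cultured on blood agar with S. aureus streak and chocolate agar. PBP3 substitutions deduced from ftsI sequencing against the Rd strain; β-lactamase genes (TEM-1, ROB-1) detected by PCR.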
# Haemophilus influenzae [2] = assay: Antimicrobial activity against beta-lactamase-negative, ampicillin-sensitive Haemophilus influenzae by broth microdilution method; in short: as §1
# Haemophilus influenzae [3] = assay: Antimicrobial activity against Beta-lactamase-positive, ampicillin-resistant Haemophilus influenzae by broth microdilution method; in short: as §1
# Haemophilus influenzae [4] = assay: Antimicrobial activity against Beta-lactamase-negative, ampicillin-resistant Haemophilus influenzae by broth microdilution method; in short: as §1
# Haemophilus influenzae [5] = assay: Antimicrobial activity against Beta-lactamase-positive, ampicillin-cluvulanate-resistant Haemophilus influenzae by broth microdilution method; in short: as §1
# Haemophilus influenzae [6] = assay: Antimicrobial activity against Beta-lactamase-negative, ampicillin-resistant Haemophilus influenzae with Asp350Asn, Ser357Asp, Met377Ile, Ser385Thr, Arg517His substitutions in penicillin-binding protein 3 by broth microdilution method; in short: as §1
# Haemophilus influenzae [7] = assay: Antimicrobial activity against Beta-lactamase-negative, ampicillin-resistant Haemophilus influenzae with Gly490Glu, Asn526Lys substitutions in penicillin-binding protein 3 by broth microdilution method; in short: as §1
# Haemophilus influenzae [8] = assay: Antimicrobial activity against Beta-lactamase-negative, ampicillin-resistant Haemophilus influenzae with Asp350Asn, Met377Ile, Asn526Lys substitutions in penicillin-binding protein 3 by broth microdilution method; in short: as §1
# Haemophilus influenzae [9] = assay: Antimicrobial activity against Beta-lactamase-negative, ampicillin-resistant Haemophilus influenzae with Asp350Asn, Met377Ile, Gly490Glu, Asn526Lys substitutions in penicillin-binding protein 3 by broth microdilution method; in short: as §1
# Haemophilus influenzae [10] = assay: Antimicrobial activity against Beta-lactamase-negative, ampicillin-resistant Haemophilus influenzae with Ala502Val, Asn526Lys substitutions in penicillin-binding protein 3 by broth microdilution method; in short: as §1
# Haemophilus influenzae [11] = assay: Antimicrobial activity against Beta-lactamase-negative, ampicillin-resistant Haemophilus influenzae with Asp350Asn, Met377Ile, Ala502Val, Asn526Lys substitutions in penicillin-binding protein 3 by broth microdilution method; in short: as §1
# Haemophilus influenzae [12] = assay: Antimicrobial activity against Beta-lactamase-negative, ampicillin-resistant Haemophilus influenzae with Asp350Asn, Met377Ile, Gly490Glu, Ala502Val, Asn526Lys substitutions in penicillin-binding protein 3 by broth microdilution method; in short: as §1
# Haemophilus influenzae [13] = assay: Antimicrobial activity against Beta-lactamase-negative, ampicillin-resistant Haemophilus influenzae with Ser311Pro, Ala502Thr, Asn526Lys substitutions in penicillin-binding protein 3 by broth microdilution method; in short: as §1
# Haemophilus influenzae [14] = assay: Antimicrobial activity against Beta-lactamase-negative, ampicillin-resistant Haemophilus influenzae with Ile449Val, Ala502Thr, Asn526Lys substitutions in penicillin-binding protein 3 by broth microdilution method; in short: as §1
# Haemophilus influenzae [15] = assay: Antimicrobial activity against Beta-lactamase-negative, ampicillin-resistant Haemophilus influenzae with Asp350Asn, Ser357Asp, Met377Ile, Ser385Thr, Ala502Thr, Asn526Lys substitutions in penicillin-binding protein 3 by broth microdilution method; in short: as §1
# Haemophilus influenzae [16] = assay: Antimicrobial activity against Beta-lactamase-negative, ampicillin-resistant Haemophilus influenzae with Asp350Asn, Ser357Asp, Ser385Thr, Leu389Phe, Ala502Thr, Asn526Lys substitutions in penicillin-binding protein 3 by broth microdilution method; in short: as §1
# Haemophilus influenzae [17] = assay: Antimicrobial activity against Beta-lactamase-negative, ampicillin-resistant Haemophilus influenzae with Ile449Val, Asn526Lys substitutions in penicillin-binding protein 3 by broth microdilution method; in short: as §1
# Haemophilus influenzae [18] = assay: Antimicrobial activity against Beta-lactamase-negative, ampicillin-resistant Haemophilus influenzae with Asp350Asn, Ser357Asp, Met377Ile, Ser385Thr, Leu389Phe, substitutions in penicillin-binding protein 3 by broth microdilution method; in short: as §1
# Haemophilus influenzae [19] = assay: Antimicrobial activity against Beta-lactamase-negative, ampicillin-resistant Haemophilus influenzae with penicillin-binding protein 3 by broth microdilution method; in short: as §1
# Haemophilus influenzae [20] = assay: Antimicrobial activity against Beta-lactamase-positive, ampicillin-cluvulanate-resistant Haemophilus influenzae with Asp350Asn, Ser357Asp, Met377Ile, Ser385Thr, Arg517His substitutions in penicillin-binding protein 3 by broth microdilution method; in short: as §1
# Haemophilus influenzae [21] = assay: Antimicrobial activity against Beta-lactamase-positive, ampicillin-cluvulanate-resistant Haemophilus influenzae with Asp350Asn, Met377Ile, Asn526Lys substitutions in penicillin-binding protein 3 by broth microdilution method; in short: as §1
# Haemophilus influenzae [22] = assay: Antimicrobial activity against Beta-lactamase-positive, ampicillin-cluvulanate-resistant Haemophilus influenzae with Asp350Asn, Met377Ile, Ser385Thr, Asn526Lys substitutions in penicillin-binding protein 3 by broth microdilution method; in short: as §1
# Haemophilus influenzae [23] = assay: Antimicrobial activity against Beta-lactamase-positive, ampicillin-cluvulanate-resistant Haemophilus influenzae with Asp350Asn, Met377Ile, Ala502Val, Asn526Lys substitutions in penicillin-binding protein 3 by broth microdilution method; in short: as §1
# Haemophilus influenzae [24] = assay: Antimicrobial activity against Beta-lactamase-positive, ampicillin-cluvulanate-resistant Haemophilus influenzae with Ala502Val, Asn526Lys substitutions in penicillin-binding protein 3 by broth microdilution method; in short: as §1
# Haemophilus influenzae [25] = assay: Antimicrobial activity against Beta-lactamase-positive, ampicillin-cluvulanate-resistant Haemophilus influenzae with Asp350Asn, Met377Ile, Gly490Glu, Ala502Val, Asn526Lys substitutions in penicillin-binding protein 3 by broth microdilution method; in short: as §1
# Haemophilus influenzae [26] = assay: Antimicrobial activity against Beta-lactamase-positive, ampicillin-cluvulanate-resistant Haemophilus influenzae with Ala368Thr, Ala502Thr, Asn526Lys substitutions in penicillin-binding protein 3 by broth microdilution method; in short: as §1
# Haemophilus influenzae [27] = assay: Antimicrobial activity against Beta-lactamase-positive, ampicillin-cluvulanate-resistant Haemophilus influenzae with Asp350Asn, Ser357Asp, Ala437Ser, Ala502Thr, Asn526Lys substitutions in penicillin-binding protein 3 by broth microdilution method; in short: as §1
# Haemophilus influenzae [28] = assay: Antimicrobial activity against Beta-lactamase-positive, ampicillin-cluvulanate-resistant Haemophilus influenzae with Asp350Asn, Ala502Thr, Asn526Lys substitutions in penicillin-binding protein 3 by broth microdilution method; in short: as §1
# Haemophilus influenzae [29] = assay: Antimicrobial activity against Beta-lactamase-positive, ampicillin-cluvulanate-resistant Haemophilus influenzae with Ile449Val, Asn526Lys substitutions in penicillin-binding protein 3 by broth microdilution method; in short: as §1
# Haemophilus influenzae [30] = assay: Antimicrobial activity against Beta-lactamase-positive, ampicillin-cluvulanate-resistant Haemophilus influenzae with Asp350Asn, Ala437Ser substitutions in penicillin-binding protein 3 by broth microdilution method; in short: as §1
# [31] = Haemophilus influenzae, read-out: MIC
SMILES,MIC50 (Haemophilus influenzae [1]) [µg/mL],MIC90 (Haemophilus influenzae [1]) [µg/mL],MIC50 (Haemophilus influenzae [2]) [µg/mL],MIC90 (Haemophilus influenzae [2]) [µg/mL],MIC50 (Haemophilus influenzae [3]) [µg/mL],MIC90 (Haemophilus influenzae [3]) [µg/mL],MIC50 (Haemophilus influenzae [4]) [µg/mL],MIC90 (Haemophilus influenzae [4]) [µg/mL],MIC50 (Haemophilus influenzae [5]) [µg/mL],MIC90 (Haemophilus influenzae [5]) [µg/mL],MIC (Haemophilus influenzae [6]) [µg/mL],MIC (Haemophilus influenzae [7]) [µg/mL],MIC (Haemophilus influenzae [8]) [µg/mL],MIC (Haemophilus influenzae [9]) [µg/mL],MIC (Haemophilus influenzae [10]) [µg/mL],MIC (Haemophilus influenzae [11]) [µg/mL],MIC (Haemophilus influenzae [12]) [µg/mL],MIC (Haemophilus influenzae [13]) [µg/mL],MIC (Haemophilus influenzae [14]) [µg/mL],MIC (Haemophilus influenzae [15]) [µg/mL],other results
CO/N=C(\C(=O)N[C@@H]1C(=O)N2C(C(=O)O)=C(COC(C)=O)CS[C@H]12)c1csc(N)n1 [CEFOTAXIME],0.063,0.125,0.063,0.25,0.063,0.125,0.063,1,0.063,1,0.25,0.063,0.063,0.063,0.069,0.069,0.069,0.194,0.194,0.194,MIC (Haemophilus influenzae [16]): 0.194 µg/mL; MIC (Haemophilus influenzae [17]; [31]): 0.708 µg/mL; MIC (Haemophilus influenzae [18]): 1.7 µg/mL; MIC (Haemophilus influenzae [19]): 0.063 µg/mL; MIC (Haemophilus influenzae [20]): 0.188 µg/mL; MIC (Haemophilus influenzae [21]): 0.532 µg/mL; MIC (Haemophilus influenzae [22]): 0.532 µg/mL; MIC (Haemophilus influenzae [23]): 0.188 µg/mL; MIC (Haemophilus influenzae [24]): 0.188 µg/mL; MIC (Haemophilus influenzae [25]): 0.188 µg/mL; MIC (Haemophilus influenzae [26]): 0.079 µg/mL; MIC (Haemophilus influenzae [27]): 0.079 µg/mL; MIC (Haemophilus influenzae [28]): 0.079 µg/mL; MIC (Haemophilus influenzae [29]): 0.094 µg/mL; MIC (Haemophilus influenzae [30]): 0.125 µg/mL
O=C(N[C@H](CO)[C@H](O)c1ccc([N+](=O)[O-])cc1)C(Cl)Cl [CHLORAMPHENICOL],0.5,1,0.5,0.5,0.5,8,0.5,1,0.5,8,,,,,,,,,,,
CC[C@H]1OC(=O)[C@H](C)[C@@H](O[C@H]2C[C@@](C)(OC)[C@@H](O)[C@H](C)O2)[C@H](C)[C@@H](O[C@@H]2O[C@H](C)C[C@H](N(C)C)[C@H]2O)[C@](C)(OC)C[C@@H](C)C(=O)[C@H](C)[C@@H](O)[C@]1(C)O [CLARITHROMYCIN],8,16,8,16,8,16,8,32,8,16,,,,,,,,,,,
N[C@@H](C(=O)N[C@@H]1C(=O)N2C(C(=O)O)=C(Cl)CS[C@H]12)c1ccccc1 [CEFACLOR ANHYDROUS],8,32,8,16,8,32,8,32,8,64,,,,,,,,,,,
C[C@H]1COc2c(N3CCN(C)CC3)c(F)cc3c(=O)c(C(=O)O)cn1c23.C[C@H]1COc2c(N3CCN(C)CC3)c(F)cc3c(=O)c(C(=O)O)cn1c23.O [LEVOFLOXACIN],0.016,0.031,0.016,0.031,0.016,0.031,0.016,0.016,0.016,0.031,,,,,,,,,,,
CC1(C)S[C@@H]2[C@H](NC(=O)[C@H](N)c3ccccc3)C(=O)N2[C@H]1C(=O)O [AMPICILLIN],16,256,1,1,128,256,2,8,256,> 512,2,4,4,4,2.2,2.2,2.2,2.8,2.8,2.8,MIC (Haemophilus influenzae [16]): 2.8 µg/mL; MIC (Haemophilus influenzae [17]): 2.7 µg/mL; MIC (Haemophilus influenzae [17]; [31]): 2.7 µg/mL; MIC (Haemophilus influenzae [18]): 5.3 µg/mL; MIC (Haemophilus influenzae [19]): 2 µg/mL; MIC (Haemophilus influenzae [20]): 192 µg/mL; MIC (Haemophilus influenzae [21]): 288 µg/mL; MIC (Haemophilus influenzae [22]): 288 µg/mL; MIC (Haemophilus influenzae [23]): 230 µg/mL; MIC (Haemophilus influenzae [24]): 230 µg/mL; MIC (Haemophilus influenzae [25]): 230 µg/mL; MIC (Haemophilus influenzae [26]): 208 µg/mL; MIC (Haemophilus influenzae [27]): 208 µg/mL; MIC (Haemophilus influenzae [28]): 208 µg/mL; MIC (Haemophilus influenzae [29]): 512 µg/mL; MIC (Haemophilus influenzae [30]): 512 µg/mL
